Test results published in ChEMBL document CHEMBL1144839, “Cytotoxic bastadin 24 from the Australian sponge Ianthella quadrangulata” (J Nat Prod, 2008).
Values after ≈ are worked out from the molar mass of the structure shown.

Columns and labels:
Assay type in all cases: functional, cell-based
[1] = Cytotoxicity against human 289L cells after 4 days by modified propidium iodide monolayer assay; conditions: 96 h
How it was run: (§1)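 Part of a 36-line human tumor cell panel. Proliferation inhibition was measured over a range of concentrations, and an IC50 was derived for each cell line from its concentration–response.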

CWR22R = assay: Cytotoxicity against human 22RV1 cells after 4 days by modified propidium iodide monolayer assay; conditions: 22Rv1, 96 h; how it was run: as §1
HCT-116 = assay: Cytotoxicity against human HCT116 cells after 4 days by modified propidium iodide monolayer assay; conditions: HCT-116, 96 h; how it was run: as §1
[2] = Cytotoxicity against human 251L cells after 4 days by modified propidium iodide monolayer assay; conditions: 96 h; how it was run: as §1
[3] = Cytotoxicity against human 944L cells after 4 days by modified propidium iodide monolayer assay; conditions: 96 h; how it was run: as §1
[4] = Cytotoxicity against human 536L cells after 4 days by modified propidium iodide monolayer assay; conditions: 96 h; how it was run: as §1
[5] = Cytotoxicity against human 276L cells after 4 days by modified propidium iodide monolayer assay; conditions: 96 h; how it was run: as §1
LNCaP = assay: Cytotoxicity against human LNCAP cells after 4 days by modified propidium iodide monolayer assay; conditions: 96 h; how it was run: as §1
T-24 = assay: Cytotoxicity against human T24 cells after 4 days by modified propidium iodide monolayer assay; conditions: T-24, 96 h; how it was run: as §1
[6] = Cytotoxicity against human 520L cells after 4 days by modified propidium iodide monolayer assay; conditions: 96 h; how it was run: as §1
[7] = Cytotoxicity against human 1138L cells after 4 days by modified propidium iodide monolayer assay; conditions: 96 h; how it was run: as §1
[8] = Cytotoxicity against human 1781L cells after 4 days by modified propidium iodide monolayer assay; conditions: 96 h; how it was run: as §1
[9] = Cytotoxicity against human 529L cells after 4 days by modified propidium iodide monolayer assay; conditions: 96 h; how it was run: as §1
[10] = Cytotoxicity against human 393NL cells after 4 days by modified propidium iodide monolayer assay; conditions: 96 h; how it was run: as §1
[11] = Cytotoxicity against human 498NL cells after 4 days by modified propidium iodide monolayer assay; conditions: 96 h; how it was run: as §1
[12] = Cytotoxicity against human 401NL cells after 4 days by modified propidium iodide monolayer assay; conditions: 96 h; how it was run: as §1
[13] = Cytotoxicity against human 899L cells after 4 days by modified propidium iodide monolayer assay; conditions: 96 h; how it was run: as §1
[14] = Cytotoxicity against human 629L cells after 4 days by modified propidium iodide monolayer assay; conditions: 96 h; how it was run: as §1
[15] = Cytotoxicity against human 1657L cells after 4 days by modified propidium iodide monolayer assay; conditions: 96 h; how it was run: as §1
[16] = Cytotoxicity against human PC3M cells after 4 days by modified propidium iodide monolayer assay; conditions: PC-3M, 96 h; how it was run: as §1
HT-29 = assay: Cytotoxicity against human HT29 cells after 4 days by modified propidium iodide monolayer assay; conditions: HT-29, 96 h; how it was run: as §1
[17] = Cytotoxicity against human 486L cells after 4 days by modified propidium iodide monolayer assay; conditions: 96 h; how it was run: as §1
[18] = Cytotoxicity against human 462NL cells after 4 days by modified propidium iodide monolayer assay; conditions: 96 h; how it was run: as §1
SF-268 = assay: Cytotoxicity against human SF268 cells after 4 days by modified propidium iodide monolayer assay; conditions: SF-268, 96 h; how it was run: as §1
[19] = Cytotoxicity against human 1752L cells after 4 days by modified propidium iodide monolayer assay; conditions: 96 h; how it was run: as §1
[20] = Cytotoxicity against human 526L cells after 4 days by modified propidium iodide monolayer assay; conditions: 96 h; how it was run: as §1
[21] = Cytotoxicity against human 394NL cells after 4 days by modified propidium iodide monolayer assay; conditions: 96 h; how it was run: as §1
[22] = Cytotoxicity against human 1218L cells after 4 days by modified propidium iodide monolayer assay; conditions: 96 h; how it was run: as §1
DU-145 = assay: Cytotoxicity against human DU145 cells after 4 days by modified propidium iodide monolayer assay; conditions: DU-145, 96 h; how it was run: as §1
[23] = Cytotoxicity against human 1619L cells after 4 days by modified propidium iodide monolayer assay; conditions: 96 h; how it was run: as §1
[24] = Cytotoxicity against human 1121L cells after 4 days by modified propidium iodide monolayer assay; conditions: 96 h; how it was run: as §1
MCF7 = assay: Cytotoxicity against human MCF7 cells after 4 days by modified propidium iodide monolayer assay; conditions: MCF7, 96 h; how it was run: as §1
[25] = Cytotoxicity against human 514L cells after 4 days by modified propidium iodide monolayer assay; conditions: 96 h; how it was run: as §1
NCI-H460 = assay: Cytotoxicity against human H460 cells after 4 days by modified propidium iodide monolayer assay; conditions: NCI-H460, 96 h; how it was run: as §1
OVCAR-3 = assay: Cytotoxicity against human OVCAR-3 cells after 4 days by modified propidium iodide monolayer assay; conditions: OVCAR-3, 96 h; how it was run: as §1
PANC-1 = assay: Cytotoxicity against human PANC1 cells after 4 days by modified propidium iodide monolayer assay; conditions: PANC-1, 96 h; how it was run: as §1

## O=C1NCCc2cc(Br)c(c(Br)c2)Oc2cc(cc(Br)c2O)CCNC(=O)/C(=N/O)C(O)c2cc(Br)c(c(Br)c2)Oc2cc(cc(Br)c2O)C/C1=N\O (stereo not drawn) [BASTADIN 24]
[1]
  IC50: 2.68 µg/mL (≈ 2.41 µM)
  IC70: 4.88 µg/mL (≈ 4.38 µM)
  IC90: 8.87 µg/mL (≈ 7.96 µM)
CWR22R
  IC50: 0.46 µg/mL (≈ 0.413 µM)
  IC70: 0.96 µg/mL (≈ 0.862 µM)
  IC90: 5.75 µg/mL (≈ 5.16 µM)
HCT-116
  IC50: 3.87 µg/mL (≈ 3.47 µM)
  IC70: 5.71 µg/mL (≈ 5.13 µM)
  IC90: 8.4 µg/mL (≈ 7.54 µM)
[2]
  IC50: 2.64 µg/mL (≈ 2.37 µM)
  IC70: 5.42 µg/mL (≈ 4.87 µM)
  IC90: 11.1 µg/mL (≈ 10 µM)
[3]
  IC50: 2.28 µg/mL (≈ 2.05 µM)
  IC70: 4.54 µg/mL (≈ 4.08 µM)
  IC90: 9.02 µg/mL (≈ 8.1 µM)
[4]
  IC50: 4.19 µg/mL (≈ 3.76 µM)
  IC70: 6.16 µg/mL (≈ 5.53 µM)
  IC90: 9.08 µg/mL (≈ 8.15 µM)
[5]
  IC50: 0.59 µg/mL (≈ 0.53 µM)
  IC70: 2.02 µg/mL (≈ 1.81 µM)
  IC90: 14.9 µg/mL (≈ 13.4 µM)
LNCaP
  IC50: 2.47 µg/mL (≈ 2.22 µM)
  IC70: 4.59 µg/mL (≈ 4.12 µM)
  IC90: 8.56 µg/mL (≈ 7.68 µM)
T-24
  IC50: 0.79 µg/mL (≈ 0.709 µM)
  IC70: 2.19 µg/mL (≈ 1.97 µM)
  IC90: 6.24 µg/mL (≈ 5.6 µM)
[6]
  IC50: 2.6 µg/mL (≈ 2.33 µM)
  IC70: 4.56 µg/mL (≈ 4.09 µM)
  IC90: 7.99 µg/mL (≈ 7.17 µM)
[7]
  IC50: 1.4 µg/mL (≈ 1.26 µM)
  IC70: 3.3 µg/mL (≈ 2.96 µM)
  IC90: 7.74 µg/mL (≈ 6.95 µM)
[8]
  IC50: 2.88 µg/mL (≈ 2.59 µM)
  IC70: 4.94 µg/mL (≈ 4.43 µM)
  IC90: 8.5 µg/mL (≈ 7.63 µM)
[9]
  IC50: 1.7 µg/mL (≈ 1.53 µM)
  IC70: 3.61 µg/mL (≈ 3.24 µM)
  IC90: 7.68 µg/mL (≈ 6.89 µM)
[10]
  IC50: 2.42 µg/mL (≈ 2.17 µM)
  IC70: 4.38 µg/mL (≈ 3.93 µM)
  IC90: 7.9 µg/mL (≈ 7.09 µM)
[11]
  IC50: 2.64 µg/mL (≈ 2.37 µM)
  IC70: 4.6 µg/mL (≈ 4.13 µM)
  IC90: 8.01 µg/mL (≈ 7.19 µM)
[12]
  IC50: 0.55 µg/mL (≈ 0.494 µM)
  IC70: 0.87 µg/mL (≈ 0.781 µM)
  IC90: 8.58 µg/mL (≈ 7.7 µM)
[13]
  IC50: 3.79 µg/mL (≈ 3.4 µM)
  IC70: 5.95 µg/mL (≈ 5.34 µM)
  IC90: 9.35 µg/mL (≈ 8.39 µM)
[14]
  IC50: 0.37 µg/mL (≈ 0.332 µM)
  IC70: 0.63 µg/mL (≈ 0.566 µM)
  IC90: 1.67 µg/mL (≈ 1.5 µM)
[15]
  IC50: 2.18 µg/mL (≈ 1.96 µM)
  IC70: 4.58 µg/mL (≈ 4.11 µM)
  IC90: 9.64 µg/mL (≈ 8.65 µM)
[16]
  IC50: 1.29 µg/mL (≈ 1.16 µM)
  IC70: 3.03 µg/mL (≈ 2.72 µM)
  IC90: 7.11 µg/mL (≈ 6.38 µM)
HT-29
  IC50: 2 µg/mL (≈ 1.8 µM)
  IC70: 3.85 µg/mL (≈ 3.46 µM)
  IC90: 7.44 µg/mL (≈ 6.68 µM)
[17]
  IC50: 6.08 µg/mL (≈ 5.46 µM)
  IC70: 11.3 µg/mL (≈ 10.2 µM)
  IC90: 21.1 µg/mL (≈ 18.9 µM)
[18]
  IC50: 1.58 µg/mL (≈ 1.42 µM)
  IC70: 3.66 µg/mL (≈ 3.29 µM)
  IC90: 8.46 µg/mL (≈ 7.59 µM)
SF-268
  IC50: 0.38 µg/mL (≈ 0.341 µM)
  IC70: 0.61 µg/mL (≈ 0.548 µM)
  IC90: 0.96 µg/mL (≈ 0.862 µM)
[19]
  IC50: 3.81 µg/mL (≈ 3.42 µM)
  IC70: 5.91 µg/mL (≈ 5.31 µM)
  IC90: 9.16 µg/mL (≈ 8.22 µM)
[20]
  IC50: 1.22 µg/mL (≈ 1.1 µM)
  IC70: 3.24 µg/mL (≈ 2.91 µM)
  IC90: 8.63 µg/mL (≈ 7.75 µM)
[21]
  IC50: 1.5 µg/mL (≈ 1.35 µM)
  IC70: 3.36 µg/mL (≈ 3.02 µM)
  IC90: 7.54 µg/mL (≈ 6.77 µM)
[22]
  IC50: 2.56 µg/mL (≈ 2.3 µM)
  IC70: 4.9 µg/mL (≈ 4.4 µM)
  IC90: 9.37 µg/mL (≈ 8.41 µM)
DU-145
  IC50: 0.96 µg/mL (≈ 0.862 µM)
  IC70: 2.59 µg/mL (≈ 2.32 µM)
  IC90: 7.04 µg/mL (≈ 6.32 µM)
[23]
  IC50: 2.77 µg/mL (≈ 2.49 µM)
  IC70: 4.73 µg/mL (≈ 4.25 µM)
  IC90: 8.07 µg/mL (≈ 7.24 µM)
[24]
  IC50: 1.51 µg/mL (≈ 1.36 µM)
  IC70: 3.43 µg/mL (≈ 3.08 µM)
  IC90: 7.81 µg/mL (≈ 7.01 µM)
MCF7
  IC50: 1.46 µg/mL (≈ 1.31 µM)
  IC70: 3.37 µg/mL (≈ 3.03 µM)
  IC90: 7.78 µg/mL (≈ 6.98 µM)
[25]
  IC50: 1.62 µg/mL (≈ 1.45 µM)
  IC70: 3.64 µg/mL (≈ 3.27 µM)
  IC90: 8.17 µg/mL (≈ 7.33 µM)
NCI-H460
  IC50: 4.31 µg/mL (≈ 3.87 µM)
  IC70: 6.08 µg/mL (≈ 5.46 µM)
  IC90: 8.57 µg/mL (≈ 7.69 µM)
OVCAR-3
  IC50: 3.66 µg/mL (≈ 3.29 µM)
  IC70: 5.72 µg/mL (≈ 5.13 µM)
  IC90: 8.94 µg/mL (≈ 8.02 µM)
PANC-1
  IC50: 4.23 µg/mL (≈ 3.8 µM)
  IC70: 6.31 µg/mL (≈ 5.66 µM)
  IC90: 9.41 µg/mL (≈ 8.45 µM)
